Active and inactive are the calls of the source. The rule behind the calls is not given here.
System: not listed separately
Test: Cytotoxicity against human 786-O cells by MTT assay
Format: functional, cell-based
Conditions: 786-0

| Structure (SMILES) | IC50 [µM] |
| --- | --- |
| COC(=O)[C@@]12C[C@H]3C[C@H](C(C)=O)[C@@H]1N(CCc1c2[nH]c2ccccc12)C3 | 27.3 |

System: RAW264.7
Test: Anti-inflammatory activity in mouse RAW264.7 cells assessed as LPS-stimulated inhibition of nitric oxide production incubated simultaneously with LPS for 24 hrs by Griess reagent based assay
Format: functional, cell-based
Conditions: not given
Summary of the method: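 RAW264.7 cells grown in RPMI 1640 with 10% heat-inactivated FBS, penicillin 100 U/mL and streptomycin 100 μg/mL; 1 × 10^5 cells/well allowed to adhere 2 h at 37 °C, 5% CO2. Cells exposed to 1 μg/mL LPS for 24 h with or without compounds across a concentration range. Indomethacin as positive control. Nitrite in supernatant measured by Griess reagent. Run in triplicate; IC50 reported.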

| Structure (SMILES) | inhibition |
| --- | --- |
| COC(=O)[C@@]12C[C@@H]3C[C@@H](C(C)O)[C@@H]1N(CC[C@]21Nc2ccccc2C1=O)C3 (some centres not stated) | inactive |
| CC[C@H]1C[C@@H]2C[C@@]3(C(=O)OC)c4[nH]c5ccccc5c4CCN(C2CO)[C@@H]13 (some centres not stated) | Active |
| COC(=O)[C@@]12C[C@H]3C[C@H](C(C)=O)[C@@H]1N(CCc1c2[nH]c2ccccc12)C3 | Active |
| C[C@H](O)[C@@H]1C[C@H]2C[C@H]3c4[nH]c5ccccc5c4CCN(C2)[C@@H]13 | Active |
| COC(=O)[C@@]12C[C@H]3C[C@H]([C@H](C)O)[C@@H]1N(Cc1c2n(C=O)c2ccccc12)C3 | inactive |
| C/C=C1/C[N@+]2(C)CCc3c([nH]c4ccccc34)C(CO)(C(=O)[O-])[C@H]1CC2 (some centres not stated) | inactive |
| C/C=C1/C[N@+]2(C)CCc3c([nH]c4ccccc34)[C@H](C(=O)[O-])[C@H]1CC2 | inactive |
| COC(=O)[C@]12C[C@@H]3CN(CCc4c1[nH]c1ccccc41)[C@H]2[C@@H]([C@H](C)O)C3O (some centres not stated) | Active |
| COC(=O)[C@@]12C[C@H]3C[C@H]([C@H](C)O)[C@@H]1N(CCc1c2[nH]c2ccccc12)C3CC(C)=O (some centres not stated) | Active |
| C[N@@+]12CCc3c([nH]c4ccccc34)[C@](CO)(C(=O)[O-])[C@@H](CC1)/C(=C\CO)C2 | inactive |
| C/C=C1/C[N@+]2(C)CCc3c([nH]c4ccccc34)[C@@H](C(=O)[O-])[C@H]1CC2 | inactive |
| CC[C@H]1C[C@@H]2C[C@@]3(C(=O)OC)c4[nH]c5ccccc5c4CCN(C2CC(C)=O)[C@@H]13 (some centres not stated) | Active |

Same assay, conditions: RAW264.7, 24 h

| Structure (SMILES) | IC50 [µM] |
| --- | --- |
| CC[C@@]1(O)CC2[C@H]3C(C(=O)OC)=C4Nc5ccccc5C45CCN([C@H]25)[C@H]31 (some centres not stated) | 41.5 |
| CC[C@H]1C[C@@H]2CN3CCc4c([nH]c5ccccc45)[C@](C(=O)OC)(C2)[C@H]13 [CORONARIDINE] | 25.5 |
| COc1ccc2c(c1)c(CC(=O)O)c(C)n2C(=O)c1ccc(Cl)cc1 [INDOMETHACIN] | 42.6 |

System: HL-60
Test: Cytotoxicity against human HL60 cells by MTT assay
Format: functional, cell-based
Conditions: not given

| Structure (SMILES) | IC50 [µM] |
| --- | --- |
| COC(=O)[C@@]12C[C@H]3C[C@H](C(C)=O)[C@@H]1N(CCc1c2[nH]c2ccccc12)C3 | 48.5 |
